Entries after “also recorded” stand apart in the source; their conditions may differ.
Columns and labels:
[1] = Circular dichroism of AKB peptides; assay type: physicochemical; details: 0.1 M Tris pH 8.5, Jasco J-810
PKA-RIβ = assay: Confocal colocalization with PKA-RIβ-mKO2 in HeLa cells; assay type: cell-based; details: transfected, confocal, unstimulated
Procedure, shortened: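 HeLa cells co-expressed GFP-tagged smAKAP (wild type, S66E or S66D) with mKO2-tagged PKA-RIα or RIβ. Cells were washed in ice-cold PBS, fixed in ice-cold 4% formaldehyde in PBS, washed twice and imaged by confocal microscopy through a 63× oil objective. Stimulated cells received calyculin A plus 8-CPT-cAMP and were imaged live.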

PKA-RIα = assay: Confocal colocalization with PKA-RIα in HeLa cells; assay type: cell-based; details: transfected, confocal, PKA-RIα-mCherry
PKA:AKAP interaction = details: through an allosteric effect away from the D/D domain; ref [32]; cited from earlier work
PKG Iα = assay: 32P phosphorylation assay with PKG Iα; assay type: biochemical; details: PKG Iα 20 nM, pH 7.5; n = 3
Procedure, shortened: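 Substrate was His-tagged human smAKAP (wild type, or S66D with PKA-Cα) at 10 μM. It was incubated with 20 nM recombinant kinase in 50 mM MOPS pH 7.5 containing 10 mM MgCl2, 200 μM ATP and [32P]ATP. Aliquots were quenched in 30% acetic acid at 0, 5, 10 and 15 min. Results are means ± SD of 3 independent experiments.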

**Q.** For IVILEYAHRLEQDILCDALQQWAC [AKB-S66E], which “secondary structure by CD” value [1] is on record?
**A.** Its value is “no secondary structure”.

**Q.** Which “colocalization with PKA-RIβ-mKO2” value (PKA-RIβ) does the source give for “smAKAP-wt-GFP: wild-type smAKAP GFP fusion expressed in transfected cells” here?
**A.** Its value is “strong colocalization along the plasma membrane; also recorded: colocalization at the plasma membrane”.

**Q.** What about the “colocalization with PKA-RIα” value (PKA-RIα) of the same compound?
**A.** The value was “strong colocalization along the plasma membrane”.

**Q.** For IVILEYAHRLSQDILCDALQQWAC [AKB-wt], which “α-helix propensity by CD” value [1] is on record?
**A.** The value was ~ 45%.

**Q.** With IVILEYAHRLpSQDILCDALQQWAC [AKB-pSer66] as the compound, how does the “secondary structure by CD” value [1] read?
**A.** The value was “no secondary structure”.

**Q.** With `Nc1cc(Cc2ccc(O)c(N)c2)ccc1O` [FMP-API-1] as the compound, how does the “inhibition of PKA binding to AKAPs” value (PKA:AKAP interaction) read?
**A.** Its value is “inhibit the binding of PKA to AKAPs”.

**Q.** Which “phosphorylation by PKG Iα compared with PKA” value (PKG Iα) does the source give for “His6-smAKAP: recombinant human His-tagged smAKAP (wt), called smAKAP-wt in the phosphorylation assay” here?
**A.** Its value is “only PKA phosphorylated”.

**Q.** With IVILEYAHRLDQDILCDALQQWAC [AKB-S66D] as the compound, how does the “secondary structure by CD” value [1] read?
**A.** The value was “no secondary structure”.
